Series [1] has as its target Free fatty acid receptor 1 (Mus musculus, UniProt Q76JU9). Put plainly: Agonist activity at mouse GPR40 expressed in HEK293 cells assessed as increase in intracellular calcium level after 5 mins by FLUO-4-AM dye-based FLIPR assay. The format is functional, cell-based. The method in brief:
(§1)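 HEK293s cells stably expressing mouse GPR40 were seeded 24 h before assay and loaded for 1 h with calcium 3/Fluo-4 AM in HBSS, 20 mM HEPES, 0.01% BSA, 2.5 mM probenecid, pH 7.4. FLIPR Tetra took 10 baseline reads, then read for 5 min after addition. Runs were in duplicate, 9 points, 100 μM to 7 nM final, as % of maximal eladic acid control.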
Background: Calcium assays in cells follow changes in intracellular calcium, usually with a dye or a luminescent sensor.

Series [2] concerns the target Free fatty acid receptor 1 (Mus musculus) (UniProt Q76JU9). As to the kind of experiment: Agonist activity at mouse GPR40 expressed in HEK293 cells assessed as increase in intracellular calcium level after 5 mins by FLUO-4-AM dye-based FLIPR assay relative to control. The format is functional, cell-based. The gist of the method:
as §1

For series [3], the target named is T1, Free fatty acid receptor 4 (Homo sapiens, UniProt Q5NUL3).
T1 sequence (Q5NUL3 whole entry): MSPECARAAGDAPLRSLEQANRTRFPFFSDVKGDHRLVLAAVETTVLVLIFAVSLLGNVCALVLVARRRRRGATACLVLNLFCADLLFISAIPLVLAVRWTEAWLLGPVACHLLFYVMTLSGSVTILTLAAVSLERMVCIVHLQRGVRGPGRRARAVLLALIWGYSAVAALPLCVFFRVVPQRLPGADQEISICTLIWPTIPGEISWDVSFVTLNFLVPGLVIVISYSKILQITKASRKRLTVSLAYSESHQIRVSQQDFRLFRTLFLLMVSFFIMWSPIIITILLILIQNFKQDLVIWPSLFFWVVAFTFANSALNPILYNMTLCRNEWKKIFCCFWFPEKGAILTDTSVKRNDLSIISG
As to the kind of experiment: Agonist activity at human GPR120 expressed in CHO-FlpIn cells after 15 mins by DMR assay. The format is cell-based. The gist of the method: (§2)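 Cryopreserved CHO FlpIn cells stably expressing human or mouse GPR120 were seeded 48 h before assay, serum-starved for 24 h, then held 2 h in HBSS/20 mM HEPES/0.01% BSA (pH 7.4) with 0.5% DMSO. DMR was read over a 10 min baseline and for 15 min after addition. Runs were in duplicate, 10 points, 16 μM to 0.8 nM final, as % of maximal control agonist.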

For series [4], the target named is T2, Free fatty acid receptor 4 (Homo sapiens) (UniProt Q5NUL3).
T2 sequence (whole entry): T1 sequence (Q5NUL3 whole entry)
Put plainly: Agonist activity at human GPR120 expressed in CHO-FlpIn cells after 15 mins by DMR assay relative to control. The format is cell-based. The gist of the method:
as §2

Series [5] deals with T3, Free fatty acid receptor 4 (Mus musculus, UniProt Q7TMA4).
T3 sequence (Q7TMA4 whole entry): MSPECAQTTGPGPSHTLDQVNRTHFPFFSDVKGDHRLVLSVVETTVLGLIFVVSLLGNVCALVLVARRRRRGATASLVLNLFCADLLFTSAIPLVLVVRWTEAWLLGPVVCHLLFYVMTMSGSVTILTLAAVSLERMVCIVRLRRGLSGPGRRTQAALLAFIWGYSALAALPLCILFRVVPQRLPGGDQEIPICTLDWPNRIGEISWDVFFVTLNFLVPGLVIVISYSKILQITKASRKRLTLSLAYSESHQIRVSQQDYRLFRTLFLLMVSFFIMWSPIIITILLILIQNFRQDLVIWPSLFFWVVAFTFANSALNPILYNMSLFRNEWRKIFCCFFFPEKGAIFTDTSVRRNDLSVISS
Put plainly: Agonist activity at mouse GPR120 expressed in CHO-FlpIn cells after 15 mins by DMR assay. The series is classed as cell-based. The method in brief: as §2

The target of series [6] is T4, Free fatty acid receptor 4 (Mus musculus) (UniProt Q7TMA4).
T4 sequence (whole entry): T3 sequence (Q7TMA4 whole entry)
As to the kind of experiment: Agonist activity at mouse GPR120 expressed in CHO-FlpIn cells after 15 mins by DMR assay relative to control. The series is classed as cell-based. The gist of the method:
as §2

A short description of series [7]: Octanol-buffer partition coefficient, log D of the compound at pH 7.4 after 30 mins by LC-UV based shake-flask method.

Free fatty acid receptor 1, sequence (Q76JU9 whole entry): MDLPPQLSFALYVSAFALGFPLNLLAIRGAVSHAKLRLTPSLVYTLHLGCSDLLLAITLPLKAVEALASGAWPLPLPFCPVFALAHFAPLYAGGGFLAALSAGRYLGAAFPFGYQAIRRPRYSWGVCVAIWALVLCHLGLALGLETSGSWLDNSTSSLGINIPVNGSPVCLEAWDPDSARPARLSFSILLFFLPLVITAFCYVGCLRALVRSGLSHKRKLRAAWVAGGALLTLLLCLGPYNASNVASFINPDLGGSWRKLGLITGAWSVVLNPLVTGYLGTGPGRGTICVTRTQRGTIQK
Free fatty acid receptor 1 (Mus musculus), sequence (Q76JU9 whole entry): as above

In general, EC50 refers to the concentration giving half of the maximal effect. With `C[C@@H](Cc1ccc(-c2ccc3cnn(-c4ccccn4)c3c2)cc1)C(=O)O`, the figures for the EC50 in series [1] and in series [3] were 3800 nM and 4000 nM, respectively. The figures for the Efficacy in series [2] and in series [4] were 31% and 100%, respectively.

As a reminder, the logD is the decadic logarithm of the distribution of all forms, ionised or not, between an organic phase and buffer at a given pH. `Cc1ccc(-n2nc(C)c3c(F)cc(-c4ccc([C@H]5C[C@@H]5C(=O)O)cc4)cc32)cc1`: the 50% effective concentration (EC50) in series [5] is 540 nM; in series [1] it was above 100000 nM; in series [3], 520 nM. Further, the values for the Efficacy in series [6], in series [2] and in series [4] were 112%, 14% and 88%, respectively. In series [7], this compound returned a logD at 0.5 h of 4.2.

Consider `Cc1nn(-c2ccccn2)c2cc(-c3ccc([C@H]4C[C@@H]4C(=O)O)cc3)ccc12` [listing 1 of 2 here], for which the Efficacy in series [2] is 10%; in series [4] it was 95%.

On to `Cc1nn(-c2ccccn2)c2cc(-c3ccc([C@H]4C[C@@H]4C(=O)O)cc3)ccc12` [listing 2 of 2 here], for which the EC50 in series [1] was above 100000 nM; in series [3] it was 690 nM.

`COc1nn(-c2ccccn2)c2cc(-c3ccc(CCC(=O)O)cc3)ccc12`: the EC50 was 2600 nM in series [1] and 250 nM in series [3]. The compound also returned a logD at 0.5 h in series [7] of 3.3. Besides, the Efficacy was 96% in series [2] and 122% in series [4].

For `Cc1nn(-c2ccccn2)c2cc(-c3ccc([C@H]4C[C@H]4C(=O)O)cc3)ccc12` (racemic), the values for the EC50 in series [1] and in series [3] were 19000 nM and above 17000 nM, respectively. For the same compound, the figures for the Efficacy in series [2] and in series [4] were 81% and 9%, respectively.

On to `Cc1nn(-c2ccccn2)c2cc(-c3ccc([C@H]4C[C@@H]4C(=O)O)cc3)ccc12` (racemic) [listing 1 of 2 here], for which the Efficacy in series [2] worked out at 6%; in series [4], 87%.

Regarding `N#Cc1nn(-c2ccccn2)c2cc(-c3ccc(CCC(=O)O)cc3)ccc12`, the EC50 in series [1] came to 2000 nM; in series [3], 4800 nM. For the same compound, in series [7], the logD at 0.5 h came to 3. Moreover, the Efficacy in series [2] turned out to be 124%; in series [4] it was 87%.

Consider `O=C(O)CCc1ccc(-c2ccc3cnn(-c4ccccn4)c3c2)cc1`, for which the EC50 in series [1] amounted to 4500 nM; in series [3], 990 nM. In series [7], this compound gave a pH-dependent lipophilicity (logD) at 0.5 h of 2.4. Further, the values for the Efficacy in series [2] and in series [4] were 106% and 114%, respectively.

In the case of `Cc1nn(-c2ccccn2)c2cc(-c3ccc(CCC(=O)O)cc3F)ccc12`, the results for the EC50 in series [1] and in series [3] were 1500 nM and 600 nM, respectively. The compound also gave a logD at 0.5 h in series [7] of 2.9. Further, the Efficacy in series [2] worked out at 105%; in series [4] it was 113%.

In the case of `Cc1nn(-c2ccccn2)c2cc(-c3ccc(CCC(=O)O)cc3)ncc12`, the EC50 turned out to be 9200 nM in series [1] and 2600 nM in series [3]. In addition, the logD at 0.5 h in series [7] amounted to 1.6. For the same compound, the values for the Efficacy in series [2] and in series [4] were 86% and 78%, respectively.

As for `Cc1cc(-c2ccc(CCC(=O)O)cc2)cc2c1cnn2-c1ccccn1`, the EC50 in series [1] amounted to 2600 nM; in series [3] it was 4600 nM. This compound showed a logD at 0.5 h in series [7] of 2.6. For the same compound, the Efficacy in series [2] came out at 82%; in series [4], 70%.

For `Cc1nn(-c2ccccn2)c2cc(-c3ccc(C(C)CC(=O)O)cc3)ncc12` (stereo unspecified), the EC50 in series [1] was determined as 61000 nM; in series [3], 12000 nM. Besides, the Efficacy stood at 50% in series [2] and 28% in series [4].

For the compound `Cc1nn(-c2ccccn2)c2cc(-c3ccc([C@H]4C[C@@H]4C(=O)O)cc3)ccc12` (racemic) [listing 2 of 2 here], the 50% effective concentration (EC50) in series [1] is above 100000 nM; in series [3], 850 nM.

For the compound `Cc1ccc(-n2nc(C)c3cnc(-c4ccc([C@H]5C[C@@H]5C(=O)O)cc4)cc32)cc1`, the EC50 is 640 nM in series [5], above 100000 nM in series [1] and 900 nM in series [3]. Also, the Efficacy in series [6] came out at 99%; in series [2], 12%; in series [4] it was 76%. In addition, in series [7], the logD at 0.5 h turned out to be 2.6.

With `Cc1nn(-c2ccccn2)c2cc(-c3ccc(CC(C)(C)C(=O)O)cc3)ccc12`, the values for the EC50 in series [1] and in series [3] were above 100000 nM and 4100 nM, respectively. The Efficacy in series [2] is 18%; in series [4] it was 79%.

Regarding `N#Cc1cc(-c2ccc(CCC(=O)O)cc2)cc2c1cnn2-c1ccccn1`, the figures for the EC50 in series [1] and in series [3] were 19000 nM and 2000 nM, respectively. The same compound came in with a logD at 0.5 h in series [7] of 2.2. In addition, the Efficacy worked out at 113% in series [2] and 78% in series [4].

With `O=C(O)CCc1ccc(-c2ccc3c(OCc4ccccc4)nn(-c4ccccn4)c3c2)cc1`, the EC50 in series [1] was 1300 nM; in series [3], above 17000 nM. Further, the Efficacy came to 81% in series [2] and 2% in series [4].

For the compound `Cc1nn(-c2ccccn2)c2cc(-c3ccc(CCCC(=O)O)cc3)ccc12`, the EC50 in series [1] is 2100 nM; in series [3], 260 nM. Also, the Efficacy turned out to be 117% in series [2] and 128% in series [4].

As to `CCc1nn(-c2ccccn2)c2cc(-c3ccc(CCC(=O)O)cc3)ccc12`, the concentration giving a half-maximal response (EC50) turned out to be 1100 nM in series [1] and 760 nM in series [3]. The logD at 0.5 h in series [7] was 3.3. Besides, the Efficacy in series [2] was found to be 93%; in series [4], 75%.

Take `Cc1nn(-c2ccccn2)c2cc(-c3ccc(CCC(=O)O)cc3)ccc12`: the results for the concentration for a half-maximal effect (EC50) in series [1] and in series [3] were 1400 nM and 640 nM, respectively. Further, the Efficacy was 95% in series [2] and 107% in series [4].

For the compound `C[C@H](Cc1ccc(-c2ccc3cnn(-c4ccccn4)c3c2)cc1)C(=O)O`, the figures for the EC50 in series [1] and in series [3] were above 100000 nM and 4300 nM, respectively. The Efficacy in series [2] worked out at 18%; in series [4], 88%.

As for `COc1cc(CCC(=O)O)ccc1-c1ccc2c(C)nn(-c3ccccn3)c2c1`, the EC50 in series [1] worked out at 8200 nM; in series [3], 720 nM. In series [7], the logD at 0.5 h came out at 2.4. Also, the values for the Efficacy in series [2] and in series [4] were 62% and 82%, respectively.

`Cc1nn(-c2ccccn2)c2cc(-c3cccc(CC(=O)O)c3)ccc12` came in with an EC50 in series [3] above 17000 nM. Moreover, in series [4], the Efficacy turned out to be 3%.

For `Cc1nn(-c2ccccn2)c2cc(-c3cccc(CCC(=O)O)c3)ccc12`, the EC50 was above 100000 nM in series [1] and above 17000 nM in series [3]. Besides, the Efficacy in series [2] was found to be 0%; in series [4], 28%.

In series [3], `Cc1nn(-c2ccccn2)c2cc(-c3ccc(CC(=O)O)cc3)ccc12` yielded an EC50 above 17000 nM. The compound also yielded an Efficacy in series [4] of 8%.

As to `Cc1nn(-c2ccccn2)c2cc(-c3ccc(CCC(=O)O)cc3C#N)ccc12`, the EC50 in series [1] was 6100 nM; in series [3] it was 2400 nM. Besides, in series [7], the logD at 0.5 h was 2.2. Moreover, the Efficacy in series [2] turned out to be 47%; in series [4] it was 80%.

`Cc1nn(-c2ccccn2)c2cc(-c3ccc([C@@H]4C[C@H]4C(=O)O)cc3)ccc12`: the 50% effective concentration (EC50) is above 100000 nM in series [1] and above 17000 nM in series [3]. In addition, the Efficacy in series [2] is 2%; in series [4], 26%.

In the case of `Cc1nn(-c2ccccn2)c2cc(-c3ccc(CCC(=O)O)cc3Cl)ccc12`, the EC50 in series [1] was found to be 1200 nM; in series [3], 710 nM. The logD at 0.5 h in series [7] was found to be 3.3. Moreover, the results for the Efficacy in series [2] and in series [4] were 102% and 113%, respectively.

For `O=C(O)CCc1ccc(-c2cc(F)c3cnn(-c4ccccn4)c3c2)cc1`, the results for the EC50 in series [1] and in series [3] were 2600 nM and 470 nM, respectively. Besides, the logD at 0.5 h in series [7] was found to be 2.8. For the same compound, the Efficacy in series [2] was determined as 126%; in series [4] it was 100%.

The values are drawn from ChEMBL document CHEMBL4049430, “Indazole-6-phenylcyclopropylcarboxylic Acids as Selective GPR120 Agonists with in Vivo Efficacy” (J Med Chem, 2017).
